# Data reported in article PMC7709506 (ESMO Open, 2020).
# System: FGFR and VEGFR pathways
# Assay: Soluble biomarkers of FGFR and VEGFR pathways
# Set-up: species or system human
# Conditions: in vivo
# Procedure, shortened: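 Plasma FGF23, sVEGFR2, sVEGFR1, VEGF, FGF2 and PGF were sampled at baseline, day 8 and day 29 during oral test compound dosing and analysed in batches during or at study end. Values are expressed as percentage change from baseline (day 1 predose).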
structure (smiles),measurement,value
Cn1cc(-c2ccc3c(c2)ncn3-c2cc(NS(=O)(=O)C3CC3)cc(-c3ccc(F)cc3F)c2)cn1 [ODM-203],"percentage mean changes in soluble markers FGF23, VEGFR2, VEGF and PGF",appeared to be dose dependent
